Compound activity deposited in PubChem BioAssay by The Scripps Research Institute Molecular Screening Center.
PAFAH1B3 FP inh – blocks human PAF acetylhydrolase 1B catalytic subunit 3; Q15102; recombinant PAFAH1B3, FP-rhodamine probe, fluorescence polarization; inhibition, % at 3.39 µM; 340,000 compounds, 0.28% hits; AID 492972;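 active = inhibition above the screen-wide average of all tested compounds plus 3 SD, cut at about 25% in these data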
Target sequence (Q15102 whole entry, looked up): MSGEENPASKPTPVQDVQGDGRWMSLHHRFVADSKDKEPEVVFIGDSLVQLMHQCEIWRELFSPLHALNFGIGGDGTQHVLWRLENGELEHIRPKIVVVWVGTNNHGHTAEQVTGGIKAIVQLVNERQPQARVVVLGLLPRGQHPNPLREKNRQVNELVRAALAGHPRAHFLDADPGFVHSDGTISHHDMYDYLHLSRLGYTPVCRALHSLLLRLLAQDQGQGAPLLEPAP
pPAFAH FP inh – pPAFAH (human) enzyme inhibition; Q13093; inhibition, % at 3.39 µM; recombinant pPAFAH, FP-rhodamine probe fluorescence polarization; 330,000 compounds, 1.5% hits;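 active = inhibition above the mean inhibition across the screen plus 3 SD, cut at about 25% in these data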;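 note: inhibitors block binding of the rhodamine activity-based probe so polarization drops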
IMP-1 inhibitor – blocks Pseudomonas aeruginosa IMP-1 metallo-beta-lactamase; purified IMP-1, nitrocefin hydrolysis, epi-absorbance fluorescence; inhibition, % at 5.6 µM; 290,000 compounds, 0.45% hits; AID 1556;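 active = inhibition above the mean plus 3 SD of all compounds in the same screening run, cut at about 4.5% in these data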
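System – purified recombinant IMP-1 beta-lactamase · Input – IMP-1 dispensed at 0.2 nM · Timing – 15 min preincubation plus 25 min reaction at 25 °C · Signal – Epi-absorbance fluorescence, 480 nm excitation, 530 nm emission · Measure – percent IMP-1 inhibition derived from blank-referenced optical density · Controls – Enzyme-plus-DMSO low control, enzyme-free DMSO high control · Replication – singlicate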
VIM-2 inh – blocks Pseudomonas aeruginosa VIM-2 metallo-beta-lactamase. inhibition, % at 5.6 µM. AID 1527. 290,000 compounds, 0.89% hits. purified VIM-2, nitrocefin hydrolysis, epi-absorbance fluorescence;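 active = inhibition above the mean of all tested compounds plus 3 SD, cutoff set per screening run, cut at about 7.5% in these data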;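 note: red hydrolysis product quenches plate fluorescence so inhibitors raise well fluorescence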
PAFAH2 FP inh – PAFAH2 (human) inhibition | Q99487 | recombinant PAFAH2, FP-rhodamine activity probe, fluorescence polarization | inhibition, % at 3.39 µM | 340,000 compounds, 0.99% hits | AID 492956;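 active = inhibition above the mean over all tested compounds plus 3 SD, cut at about 30% in these data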;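 note: inhibitors block probe labeling of enzyme so polarization drops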
PAFAH1B2 FP inh – PAFAH1B2 (human) inhibition | P68402 | recombinant PAFAH1B2, FP-rhodamine activity probe, fluorescence polarization | inhibition, % at 3.39 µM | 340,000 compounds, 1.2% hits | AID 492953;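 active = inhibition above the mean of all tested compounds plus 3 SD, cut at about 24% in these data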
Target sequence (P68402 whole entry, looked up): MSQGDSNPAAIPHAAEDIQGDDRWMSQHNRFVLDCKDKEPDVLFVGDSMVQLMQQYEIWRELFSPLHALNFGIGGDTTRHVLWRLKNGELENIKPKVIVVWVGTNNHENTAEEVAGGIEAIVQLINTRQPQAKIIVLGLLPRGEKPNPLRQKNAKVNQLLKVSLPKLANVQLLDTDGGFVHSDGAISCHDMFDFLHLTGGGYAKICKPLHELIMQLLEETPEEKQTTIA
A number is an active result; n = inactive; x = no result given; ! = not confirmed by another sample. Compounds with a hit are over-represented: about 3.6% of the library has one in this group of screens.

SMILES	PAFAH1B3 FP inh	pPAFAH FP inh	IMP-1 inhibitor	VIM-2 inh	PAFAH2 FP inh	PAFAH1B2 FP inh
CC(C)c1ccc(NC2CCCN(C(=O)c3cc(C(C)C)nc(N)n3)C2)cc1 (configuration not stated)	n	n	n	n	n	n
CC1(C)CC(C(N)=S)CCO1 (configuration not stated)	n	n	n	n	n	n
Cc1ccc(S(=O)(=O)N(C)C)cc1NC(=O)COC(=O)CCC1CCCCC1	n	33.3	x	x	n	n
O=C(CSc1nc2ccccc2o1)NCC1CCCO1 (configuration not stated)	n	n	x	x	32	24
Cc1cc(NS(=O)(=O)c2ccccc2)cc(Cl)c1O	n	n	n	n	n	n
CCn1c(=O)c2c(n3cnnc13)-c1ccccc1CC21CCCCC1	n	n	n	n	n	26
COc1ccc(NS(=O)(=O)c2ccc(OC)c(NC(=O)CCC3CCCCC3)c2)cc1	n	29	n	n	n	n
CCCN1C(=O)S/C(=C\c2ccc(N3CCOCC3)o2)C1=O	n	n	5.9	n	n	n
CCN1/C(=C\C=C2\C(=O)N(C)C(=S)N2C)Sc2ccccc21	n	n	n	n	n	n
Cc1cccc(C(=O)OCC(=O)NCCNC(=O)COC(=O)c2cccc(C)c2C)c1C	n	n	n	n	n	n
O=c1c2ccccc2oc2ccc(NCCCn3ccnc3)cc12	n	n	n	11.0	n	n
COc1ccc(NC(=O)c2cc3c(Cl)nc4ccccc4c3s2)cc1OC	n	27	n	n	n	n
O=S(=O)(c1ccc(N2CCOCC2)cc1)N1CCOCC1	n	n	n	n	n	n
COc1ccc(C(=O)O)cc1S(=O)(=O)Nc1ccc(Oc2ccccc2)cc1	n	27	x	x	n	n
O=C(NCC(c1ccco1)N1CCCC1)c1ccc(S(=O)(=O)Nc2ccc(F)cc2)cc1 (configuration not stated)	n	29	x	x	n	n
Cc1ccc2[nH]c(=O)c3cc(C(=O)NCCN4CCN(C)CC4)sc3c2c1	n	n	n	12	n	n
Cc1ccc(/C(N)=N/OC(=O)c2ccc3c(c2)OCO3)cc1	n	n	n	n	n	n
Cc1ccc(CSCc2ccc(C(=O)O)o2)cc1	n	n	n	n	n	29
Nc1c(Cl)cc(Cl)cc1C(=O)OCC(=O)N1CCCC1	n	n	n	n	n	n
Cc1cc(C)n(-c2ccc(C(=O)OCC(=O)NCc3ccc(F)cc3)cc2)n1	n	28	n	n	n	n
CN(C)S(=O)(=O)c1cccc(NC(=O)COC(=O)[C@H](Cc2ccccc2)NC(=O)c2ccco2)c1	n	n	x	x	n	n
NS(=O)(=O)c1cccc(NC(=O)CC23CC4CC(C2)CC(CC(=O)Nc2cccc(S(N)(=O)=O)c2)(C4)C3)c1	n	n	n	n	n	35.7
COc1ccc(N2COC3c4cccc5cccc(c45)C32)cc1 (configuration not stated)	n	n	4.7	n	n	n
CCOc1ccc(Br)cc1S(=O)(=O)Nc1ccc(C(=O)Nc2ccccc2OC)cc1	n	28.6	n	n	n	n
O=C(COC(=O)CC1CCCC1)Nc1ccc(OC(F)F)cc1	n	28	n	n	62	n
SMILES	PAFAH1B3 FP inh	pPAFAH FP inh	IMP-1 inhibitor	VIM-2 inh	PAFAH2 FP inh	PAFAH1B2 FP inh
O=C(O)C(c1ccccc1)N1C(=O)c2ccccc2C1=O (configuration not stated)	n	n	n	n	n	n
CC(=O)NC(c1ccc(C)cc1)c1cc([N+](=O)[O-])c2cccnc2c1O (configuration not stated)	n	28.2	n	n	n	n
CCOc1ccc(-n2cc(-c3ccccc3)c3c(SC(C)C(=O)OC)ncnc32)cc1 (configuration not stated)	n	30.3	n	n	n	n
Cc1ccc(S(=O)(=O)N(C)C)cc1NC(=O)COC(=O)/C=C/c1cnc2ccccc2n1	n	n	n	n	n	n
CC(C)(C)c1cc(OS(C)(=O)=O)ccc1O	n	n	n	n	n	n
COc1ccc(-n2nnnc2SCC(=O)N2CCCC2=O)cc1	n	n	x	x	n	n
COc1ccc(C(C(=O)NC2CCCCC2)N(Cc2ccco2)C(=O)c2ccccn2)c(OC)c1 (configuration not stated)	n	n	n	n	n	n
O=c1[nH]c(SCc2ccc(Cl)cc2)nc2ccccc12	n	n	n	n	n	26
CCn1c(SCC(N)=O)nc2c(c1=O)C1(CCCC1)Cc1ccccc1-2	n	n	n	n	n	31
O=C(NC(=S)NC1CCC(O)CC1)c1ccco1 (configuration not stated)	n	n	x	x	n	n
C=CCOc1ccc(C=NNc2ccc(S(=O)(=O)Nc3ccccc3C(=O)O)cc2[N+](=O)[O-])cc1OC	n	36.8	x	x	n	n
O=C(OCCN1CCOCC1)c1cccnc1	n	n	8.4!	n	n	n
COC(C(=O)Nc1ccnn1C1CCN(Cc2ccc(CO)o2)CC1)c1ccccc1 (configuration not stated)	n	n	n	n	n	n
Cc1cc(C)c2sc(NC(=O)c3ccc([N+](=O)[O-])o3)nc2c1	n	n	n	n	n	n
CSC1=NSC2=NC(=O)/C(=C/c3coc4ccc(O)cc4c3=O)C(=N)N12	n	29	n	n	n	n
CCOC(=O)c1[nH]c(=S)[nH]c1C	n	x	x	x	n	n
CCC(CC)CN1CCC(CN2C(=S)NC[C@@H]2[C@@H](C)CC)CC1	n	x	x	x	n	n
O=C(NCC(c1ccco1)N1CCc2ccccc2C1)C(=O)Nc1ccccc1 (configuration not stated)	n	n	x	x	n	n
O=C(N/C(=C/c1ccco1)C(=O)N1CCOCC1)c1ccccc1Br	n	n	n	n	n	n
O=C(Nc1ccc(S(=O)(=O)Nc2nccs2)cc1)c1cc(-c2ccccc2Cl)nc2ccccc12	n	25	n	n	n	n
COc1cccc(Cn2cnc3c(sc4nc(C)cc(C)c43)c2=O)c1	n	n	n	n	n	n
S=c1[nH]nc(-c2ccc3c(c2)OCO3)n1-c1ccccc1	n	n	n	11	n	n
O=C(COC(=O)CCN1C(=O)/C(=C\C=C\c2ccccc2)SC1=S)Nc1cc(F)ccc1F	n	n	7.9	n	n	n
CCOC(=O)C1=CN(Cc2cccc(F)c2)S(=O)(=O)NC1c1ccccc1 (configuration not stated)	n	n	x	x	n	n
Cc1ccc(C(=O)OCC(=O)N2CCC(c3ccccc3)=N2)cc1	n	n	x	x	n	n
Cc1ccc(Cl)cc1NS(=O)(=O)Cc1ccccc1	n	30.5	n	n	n	n
COc1ccc2[nH]c(C(=O)O)c(NS(=O)(=O)c3ccc(F)cc3)c2c1	n	n	n	n	n	27.2
COCCNC(=O)C(c1ccc(Cl)cc1)N(CCOC)C(=O)CCC(=O)Nc1ccccn1 (configuration not stated)	n	n	n	n	n	n
CC(=O)COc1ccc2c3c(c(=O)oc2c1)CCCC3	n	n	n	n	n	n
